CHRM1 antagonist = blocks human M1 muscarinic receptor. P11229. CHO-K1 hM1, Fluo-8 calcium fluorescence, ACh EC80 antagonist. inhibition, % at 3 µM. 1.3% of 360,000 active;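 active = percent inhibition above its own plate's cutoff, namely the mean of that plate's compound wells plus 3 SD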;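 also: peak over basal fluorescence ratio during 140 s after agonist addition; 0% = ACh EC80 plus DMSO and 100% = DMSO alone without agonist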
M1 PAM = positive allosteric modulators of human M1 muscarinic receptor. P11229. CHO-K1 hM1, Fluo-8 calcium fluorescence, ACh EC20; 0% = ACh EC20, 100% = maximal ACh. activation, % at 3 µM. 0.088% of 360,000 active. AID 588819; in the data active = activation above about 19%, passing the limit was not always enough
TAAR1 antagonist = human TAAR1 antagonism | inhibition, % at 3 µM | AID 624466 | 1.5% of 360,000 active | CHO RD-HGA16 TAAR1, Fluo-8 calcium fluorescence, antagonist | Q96RJ0;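 active = inhibition above a per-plate cutoff, the mean inhibition of test compounds on that plate plus 3 SD, cut at about 49% in these data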;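 also: 0% = DMSO plus EC80 beta-PEA response and 100% = DMSO alone without agonist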
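Test system: hTAAR1-expressing CHO RD-HGA16 cells, Gα16-coupled; Probe or stimulus: EC80 β-phenethylamine stimulus; Compound dosing: single nominal final test compound concentration of 3 µM; Timing: 140 s kinetic read after compound, 140 s after agonist; Signal: Fluo-8 calcium-sensitive fluorescence; Measure: % inhibition of agonist calcium response; Controls: DMSO and EC80 PEA controls.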
M1 ag = agonists of human M1 muscarinic receptor. P11229. CHO-K1 hM1, Fluo-8 calcium fluorescence, agonist mode; 0% DMSO, 100% acetylcholine EC100. activation, % at 3 µM. 0.33% of 360,000 active;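 active = activation above the run's mean compound activation plus 3 SD, cut at about 16% in these data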;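 also: peak over basal fluorescence ratio within a 140 s kinetic read after compound addition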
HTR2A ag = mouse HTR2A agonism via beta-arrestin recruitment. P35363. CHO-K1 mHTR2A beta-arrestin complementation, luminescence; percent of 30 µM serotonin response. activation, % at 7.6 µM. 0.66% of 360,000 active. AID 624169;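 active = activation above a run cutoff, the mean activation of all tested compounds plus 3 SD, cut at about 14% in these data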;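 also: 0% = plate median of compound wells and 100% = 30 µM serotonin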
Target sequence (P35363 whole entry, looked up): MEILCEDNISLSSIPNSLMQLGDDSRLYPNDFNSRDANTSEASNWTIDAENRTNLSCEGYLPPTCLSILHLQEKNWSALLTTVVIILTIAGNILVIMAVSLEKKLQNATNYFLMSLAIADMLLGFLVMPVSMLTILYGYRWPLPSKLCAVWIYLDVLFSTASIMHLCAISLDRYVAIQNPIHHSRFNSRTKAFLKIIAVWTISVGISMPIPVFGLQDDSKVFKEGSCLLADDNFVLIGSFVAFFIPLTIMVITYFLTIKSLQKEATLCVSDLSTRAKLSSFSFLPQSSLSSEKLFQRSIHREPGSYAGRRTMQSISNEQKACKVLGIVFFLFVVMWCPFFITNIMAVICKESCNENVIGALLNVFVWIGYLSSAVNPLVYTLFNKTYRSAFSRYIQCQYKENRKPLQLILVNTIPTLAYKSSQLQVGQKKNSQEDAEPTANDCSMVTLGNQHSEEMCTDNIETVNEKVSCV
TAAR1 ag = human TAAR1 agonism; 0.99% of 360,000 active; activation, % at 3 µM; CHO RD-HGA16 TAAR1, Fluo-8 calcium fluorescence; vehicle wells 0%, saturating PEA agonist 100%; Q96RJ0;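 active = activation above the mean activation of all test compounds in the run plus 3 SD, cut at about 38% in these data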
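Benchmarks: low control DMSO, high control PEA (EC100); System: CHO RD-HGA16 cells carrying human TAAR1 plus Gα16; Detection: Fluo-8 fluorescence, 5 s baseline then 140 s kinetic read; Schedule: 17-24 h plating, Fluo-8 75 min 37 °C, 30 min RT; Read-out basis: % activation from peak over basal fluorescence ratio, DMSO-to-PEA scaled.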
* = called active by the depositor. Shown are actives, neighbours in structure and some others; about 3.9% of the full set was active somewhere.

For COc1ccc(N2C(=O)C(Cl)=C(Nc3ccccc3OC)C2=O)cc1 the results were CHRM1 antagonist -2.8, M1 PAM 4.4, TAAR1 antagonist -16.4, M1 ag -7.0, HTR2A ag -0.9 and TAAR1 ag -1.7.
Cc1cc(C)c(C(=O)Nc2ccc(Br)c(C(F)(F)F)c2)c(C)c1 was read as CHRM1 antagonist 64.8*, M1 PAM -27.2, TAAR1 antagonist -4.4, M1 ag -11.9, HTR2A ag 2.8 and TAAR1 ag 4.5.
Screening CCOC(=O)Cn1nc(NC(=O)c2ccc(C(=O)OC)cc2)cc1C returned CHRM1 antagonist -3.2, M1 PAM 0.1, TAAR1 antagonist -13.0, M1 ag 0.0, HTR2A ag -3.1 and TAAR1 ag 2.2.
Screening CC1CCCCC1NC(=O)c1ccc(-n2cncn2)c([N+](=O)[O-])c1 (stereo unspecified) returned CHRM1 antagonist -6.5, M1 PAM 7.7, TAAR1 antagonist -8.3, M1 ag -3.8, HTR2A ag -0.8 and TAAR1 ag 0.7.
For COc1cccc(OCc2cc(C(=O)N(C)Cc3nc4ccccc4[nH]3)no2)c1 the results were CHRM1 antagonist 19.6, M1 PAM -4.5, TAAR1 antagonist 7.7, M1 ag 0.8, HTR2A ag -1.0 and TAAR1 ag 3.1.
COc1ccc(N2C(=O)C(Cl)=C(Nc3ccccc3O)C2=O)cc1 was read as CHRM1 antagonist 0.3, M1 PAM 1.8, TAAR1 antagonist 49.1*, M1 ag -2.3, HTR2A ag -5.3 and TAAR1 ag 11.1.
Screening Cc1ccc(C(=O)N(C)c2ccc(OCC(=O)N3c4ccc(C)cc4C4CN(C)CCC43)cc2)cc1 (stereo unspecified) returned CHRM1 antagonist 22.6*, M1 PAM -29.7, M1 ag -15.1 and HTR2A ag -5.5.
Screening CC(=O)N1CCN(C2=Nc3cccc4cccc2c34)CC1 returned CHRM1 antagonist 6.9, M1 PAM -0.5, TAAR1 antagonist 1.7, M1 ag -6.6, HTR2A ag 2.1 and TAAR1 ag 7.9.
`O=C(c1ccc(Br)o1)N1CCN(C23CC4CC(CC(C4)C2)C3)CC1` gave CHRM1 antagonist 67.1*, M1 PAM -22.0, TAAR1 antagonist -22.5, M1 ag -6.3, HTR2A ag 5.6 and TAAR1 ag 14.7.
`COc1cc(N=c2ssnc2Cl)cc(OC)c1OC` gave CHRM1 antagonist -25.5, M1 PAM 7.4, TAAR1 antagonist 21.6, M1 ag 4.8, HTR2A ag 4.0 and TAAR1 ag 41.6*.
COc1ccc(-c2cc(C(=O)N3CCc4ccccc4C3)no2)cc1OC was read as CHRM1 antagonist -8.6, M1 PAM 3.3, TAAR1 antagonist 1.1, M1 ag -5.4, HTR2A ag 2.7 and TAAR1 ag 13.5.
C[N+]1(CC(=O)OC2CCCCCCCCCCC2)CCCC1 was read as CHRM1 antagonist 68.6*, M1 PAM -38.5, TAAR1 antagonist -12.5, M1 ag -15.3, HTR2A ag -0.8 and TAAR1 ag 1.1.
N#CCCN(C(=O)CSc1nc2ccccc2c(=O)[nH]1)c1ccc(F)cc1 was read as CHRM1 antagonist -4.9, M1 PAM 4.0, TAAR1 antagonist -2.8, M1 ag -2.9, HTR2A ag 0.1 and TAAR1 ag 5.2.
Screening COc1ccc(CCC(=O)OCC(=O)NC2CCCC2)cc1OC returned CHRM1 antagonist -11.8, M1 PAM 5.1, TAAR1 antagonist 5.2, M1 ag -2.2, HTR2A ag -1.2 and TAAR1 ag 2.3.
For Cc1ccc2c(c1)C1CN(C)CCC1N2C(=O)c1ccc(Cl)c(S(=O)(=O)N2CCOCC2)c1 (stereo unspecified) the results were CHRM1 antagonist 79.0*, M1 PAM -22.2, TAAR1 antagonist -10.7, M1 ag -4.5, HTR2A ag 0.6 and TAAR1 ag 3.9.
Screening FC(F)Sc1ccc(NC(=S)NC2CCCCC2)cc1 returned CHRM1 antagonist 17.6, M1 PAM -10.4, TAAR1 antagonist 14.0, M1 ag -0.9, HTR2A ag -4.7 and TAAR1 ag 11.4.
`COc1ccccc1C(CNC(=O)c1cccc(NS(=O)(=O)c2ccc(C)c(F)c2)c1)N(C)C` (stereo unspecified) gave CHRM1 antagonist 85.0*, M1 PAM -26.8, TAAR1 antagonist -3.1, M1 ag -7.8, HTR2A ag -3.8 and TAAR1 ag 2.3.
`CCN(CC)c1ccc(S(=O)(=O)N2CCOCC2)cc1NC(=O)CSc1nncs1` gave CHRM1 antagonist -13.0, M1 PAM 2.7, M1 ag -4.1 and HTR2A ag -8.4.
For CCCCCCCCCCCCCCCC[N+](C)(C)Cc1ccc(F)cc1 the results were CHRM1 antagonist 43.8*, M1 PAM -23.9, TAAR1 antagonist 38.5, M1 ag -7.7, HTR2A ag -4.8 and TAAR1 ag 23.4.
`COc1cc(CN2CCC(C(=O)NC(c3ccccc3)c3ccsc3)CC2)cc(OC)c1` (stereo unspecified) gave CHRM1 antagonist -12.2, M1 PAM 8.4, TAAR1 antagonist 1.9, M1 ag 9.2, HTR2A ag -3.8 and TAAR1 ag 44.0*.
CCOCCn1c(CN2CCN(C)CC2)nc2c1c(=O)n(C)c(=O)n2C was read as CHRM1 antagonist -31.2, M1 PAM 28.7*, TAAR1 antagonist -7.8, M1 ag -1.4, HTR2A ag 7.7 and TAAR1 ag 0.5.
For CC(NCC(O)COc1ccc(Br)cc1)c1ccccc1 (stereo unspecified) the results were CHRM1 antagonist 74.7*, M1 PAM -3.3, TAAR1 antagonist 3.3, M1 ag 0.6, HTR2A ag -3.1 and TAAR1 ag 43.0*.
`O=C(Cc1csc(-c2ccccc2)n1)NCc1ccc(F)cc1` gave CHRM1 antagonist 0.6, M1 PAM 4.0, TAAR1 antagonist 0.4, M1 ag -6.1, HTR2A ag -1.3 and TAAR1 ag 0.4.
C=CCNCCCCOc1c(Cl)cc(C)cc1Br was read as CHRM1 antagonist 0.8, M1 PAM 4.5, TAAR1 antagonist -6.1, M1 ag -3.8, HTR2A ag -1.4 and TAAR1 ag 30.5.
`COc1ccccc1NC(=O)Nc1nc(CC(=O)NCc2ccc(F)cc2)cs1` gave CHRM1 antagonist 16.9, M1 PAM -2.9, TAAR1 antagonist 52.3*, M1 ag 2.5, HTR2A ag -0.4 and TAAR1 ag 14.0.
`O=C(O)c1cc([N+](=O)[O-])ccc1NCc1ccccc1` gave CHRM1 antagonist 2.8, M1 PAM -1.7, TAAR1 antagonist 21.1, M1 ag -2.2, HTR2A ag 0.4 and TAAR1 ag 4.0.
O=[N+]([O-])c1ccc(C=CC=Cc2ccccc2)cc1 was read as CHRM1 antagonist -6.3, M1 PAM 8.0, TAAR1 antagonist -13.9, M1 ag -0.8, HTR2A ag -0.3 and TAAR1 ag 1.8.
O=C(NCCN1CCOCC1)C1CCN(c2ncnc3c2sc2cccc(F)c23)CC1 was read as CHRM1 antagonist -0.5, M1 PAM -3.2, TAAR1 antagonist 4.9, M1 ag -3.9, HTR2A ag -5.3 and TAAR1 ag 0.5.
